# Key:
# [1] = Inhibition of RTK/PI3K/AKT/mTOR signaling in human U87 cells assessed as up regulation of NCOR2 gene expression at cytotoxic IC50 measured after 48 hrs relative to control; assay type: cell-based; details: U-87MG ATCC
# Procedure, shortened: (§1)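 Cells were exposed for 48hrs at 37°C in humidified 5% CO₂ to the compound at its previously determined IC₅₀, with Cisplatin at its IC₅₀ and an untreated negative control alongside. Each condition was run in triplicate. RNA was isolated from all samples by the same protocol. Genes were called differentially expressed by DESeq2 at q-value < 0.05 and fold change > 1.5.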
# U-87 MG [2] = assay: Induction of apoptosis in human U87 cells assessed as change in ITPR1 gene expression at cytotoxic IC50 measured after 48 hrs […] relative to control; assay type: functional, U-87MG ATCC
# Procedure, shortened: (§2)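 U87 cells grown in MEM with 10% FBS at 37°C, 5% CO2. Cells exposed to IC50 of test compound for 48 hrs, alongside untreated and cisplatin controls, each condition in triplicate. RNA isolated and profiled; differential expression called with DESeq2 (q-value < 0.05, fold change > 1.5), fold change versus untreated.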
# [3] = Inhibition of RTK/PI3K/AKT/mTOR signaling in human U87 cells assessed as up regulation of basic transcription factor 3 like 4 gene expression at cytotoxic IC50 measured after 48 hrs relative to control; assay type: cell-based; details: U-87MG ATCC
# U-87 MG [4] = assay: Induction of apoptosis in human U87 cells assessed as change in BAX gene expression at cytotoxic IC50 measured after 48 hrs […] relative to control; assay type: functional, U-87MG ATCC; procedure, shortened: as §2
# [5] = Inhibition of RTK/PI3K/AKT/mTOR signaling in human U87 cells assessed as up regulation of STC2 gene expression at cytotoxic IC50 measured after 48 hrs relative to control; assay type: cell-based; details: U-87MG ATCC
# [6] = Inhibition of RTK/PI3K/AKT/mTOR signaling in human U87 cells assessed as down regulation of DAGLB gene expression at cytotoxic IC50 measured after 48 hrs relative to control; assay type: cell-based; details: U-87MG ATCC; procedure, shortened: as §2
# [7] = Inhibition of RTK/PI3K/AKT/mTOR signaling in human U87 cells assessed as up regulation of T-cell lymphoma invasion and metastasis 1 gene expression at cytotoxic IC50 measured after 48 hrs relative to control; assay type: cell-based
# [8] = Inhibition of RTK/PI3K/AKT/mTOR signaling in human U87 cells assessed as down regulation of ABCB8 gene expression at cytotoxic IC50 measured after 48 hrs relative to control; assay type: cell-based; details: U-87MG ATCC; procedure, shortened: as §2
# LN-229 = assay: Cytotoxicity against human LN229 cells assessed as reduction in cell proliferation up to 200 uM by trypan blue dye-based cell counting analysis; assay type: functional; details: TDE = time-dependent effect
# [9] = Inhibition of RTK/PI3K/AKT/mTOR signaling in human U87 cells assessed as up regulation of melanoma inhibitory activity 2 gene expression at cytotoxic IC50 measured after 48 hrs relative to control; assay type: cell-based; details: U-87MG ATCC
# [10] = Inhibition of RTK/PI3K/AKT/mTOR signaling in human U87 cells assessed as down regulation of COG1 gene expression at cytotoxic IC50 measured after 48 hrs relative to control; assay type: cell-based; details: U-87MG ATCC; procedure, shortened: as §2
# [11] = Inhibition of RTK/PI3K/AKT/mTOR signaling in human U87 cells assessed as down regulation of MAFF gene expression at cytotoxic IC50 measured after 48 hrs relative to control; assay type: cell-based; details: U-87MG ATCC; procedure, shortened: as §1
# [12] = Inhibition of RTK/PI3K/AKT/mTOR signaling in human U87 cells assessed as down regulation of PTGES3 gene expression at cytotoxic IC50 measured after 48 hrs relative to control; assay type: cell-based; details: U-87MG ATCC; procedure, shortened: as §1
# U-87 MG [13] = assay: Induction of DNA damage in human U87 cells assessed as change in DTL gene expression at cytotoxic IC50 measured after 48 hrs […] relative to control; assay type: functional, U-87MG ATCC
# Procedure, shortened: (§3)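 U87 expression profiling. Cells incubated 48hrs at 37°C, 5% CO₂ with the IC₅₀ concentration, alongside a cisplatin and an untreated control, in triplicate. RNA was isolated by one common protocol and profiled. DEGs were called with DESeq2 (q < 0.05, fold change > 1.5) and expressed as fold change versus untreated.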
# [14] = Inhibition of RTK/PI3K/AKT/mTOR signaling in human U87 cells assessed as up regulation of RHOA gene expression at cytotoxic IC50 measured after 48 hrs relative to control; assay type: cell-based; details: U-87MG ATCC; procedure, shortened: as §1
# U-87 MG [15] = assay: Induction of apoptosis in human U87 cells assessed as change in ACTG1 gene expression at cytotoxic IC50 measured after 48 hrs […] relative to control; assay type: functional, U-87MG ATCC; procedure, shortened: as §2
# [16] = Inhibition of RTK/PI3K/AKT/mTOR signaling in human U87 cells assessed as down regulation of DEF8 gene expression at cytotoxic IC50 measured after 48 hrs relative to control; assay type: cell-based; details: U-87MG ATCC; procedure, shortened: as §2
# U-87 MG [17] = assay: Induction of apoptosis in human U87 cells assessed as change in GADD45A gene expression at cytotoxic IC50 measured after 48 hrs […] relative to control; assay type: functional, U-87MG ATCC; procedure, shortened: as §2
# [18] = Inhibition of RTK/PI3K/AKT/mTOR signaling in human U87 cells assessed as up regulation of PLD6 gene expression at cytotoxic IC50 measured after 48 hrs relative to control; assay type: cell-based; details: U-87MG ATCC; procedure, shortened: as §1
# [19] = Inhibition of RTK/PI3K/AKT/mTOR signaling in human U87 cells assessed as down regulation of POP4 gene expression at cytotoxic IC50 measured after 48 hrs relative to control; assay type: cell-based; details: U-87MG ATCC; procedure, shortened: as §1
# [20] = Inhibition of RTK/PI3K/AKT/mTOR signaling in human U87 cells assessed as up regulation of TOX2 gene expression at cytotoxic IC50 measured after 48 hrs relative to control; assay type: cell-based; details: U-87MG ATCC
# [21] = Inhibition of RTK/PI3K/AKT/mTOR signaling in human U87 cells assessed as up regulation of mesencephalic astrocyte derived neurotrophic factor gene expression at cytotoxic IC50 measured after 48 hrs relative to control; assay type: cell-based
# [22] = Inhibition of RTK/PI3K/AKT/mTOR signaling in human U87 cells assessed as up regulation of ras homolog family member Q gene expression at cytotoxic IC50 measured after 48 hrs relative to control; assay type: cell-based; details: U-87MG ATCC
# U-87 MG [23] = assay: Cell cycle arrest in human U87 cells assessed as change in CDC6 gene expression at cytotoxic IC50 measured after 48 hrs […] relative to control; assay type: functional, U-87MG ATCC; procedure, shortened: as §3
# [24] = Inhibition of RTK/PI3K/AKT/mTOR signaling in human U87 cells assessed as down regulation of MAP2 gene expression at cytotoxic IC50 measured after 48 hrs relative to control; assay type: cell-based; details: U-87MG ATCC; procedure, shortened: as §1
# [25] = Inhibition of RTK/PI3K/AKT/mTOR signaling in human U87 cells assessed as up regulation of TOMM22 gene expression at cytotoxic IC50 measured after 48 hrs relative to control; assay type: cell-based; details: U-87MG ATCC
# [26] = Inhibition of RTK/PI3K/AKT/mTOR signaling in human U87 cells assessed as up regulation of T-cell leukemia translocation altered gene expression at cytotoxic IC50 measured after 48 hrs relative to control; assay type: cell-based
# [27] = Inhibition of RTK/PI3K/AKT/mTOR signaling in human U87 cells assessed as up regulation of erythrocyte membrane protein band 4.1 gene expression at cytotoxic IC50 measured after 48 hrs relative to control; assay type: cell-based
# [28] = Inhibition of RTK/PI3K/AKT/mTOR signaling in human U87 cells assessed as up regulation of isoleucyl-tRNA synthetase gene expression at cytotoxic IC50 measured after 48 hrs relative to control; assay type: cell-based; details: U-87MG ATCC
compound,measurement,setting,value
CC(=O)C(=NNc1ccccc1C#N)C(C)=O,log2FC,[1],0.558
same,log2FC,U-87 MG [2],-3.437
same,log2FC,[3],0.896
same,log2FC,U-87 MG [4],2.512
same,log2FC,[5],3.02
same,log2FC,[6],-0.876
same,log2FC,[7],0.812
same,log2FC,[8],-0.871
same,Activity,LN-229,Tde
same,log2FC,[9],0.695
same,log2FC,[10],-0.632
same,log2FC,[11],-1.1
same,log2FC,[12],-0.422
same,fold change (FC),U-87 MG [13],1.519
same,log2FC,[14],0.32
same,log2FC,U-87 MG [15],-1.416
same,log2FC,[16],-0.591
same,log2FC,U-87 MG [17],-0.9679
same,log2FC,[18],1.77
same,log2FC,[19],-0.816
same,log2FC,[20],1.66
same,log2FC,[21],0.684
same,log2FC,[22],0.702
same,fold change (FC),U-87 MG [23],1.009
same,log2FC,[24],-1.55
same,log2FC,[25],0.475
same,log2FC,[26],1.25
same,log2FC,[27],1.26
same,log2FC,[28],1.04

# From ChEMBL document CHEMBL4316593 (Eur J Med Chem, 2019)
